Source: ChEMBL document CHEMBL4811219 (Eur J Med Chem, 2021)

Key:
Assay type in all cases: ADME, organism-based
Settings in all cases: in vivo
[1] = Observed AUC (0-7 hrs) in CD-1 mouse at 10 mg/kg, ip by LC-MS/MS analysis; set-up: time < 7 hr, route intraperitoneal, dose 10 mg/kg
[2] = Cmax in CD-1 mouse at 10 mg/kg, ip upto 7 hrs by LC-MS/MS analysis; set-up: route intraperitoneal, dose 10 mg/kg, time <=7
How it was run: (§1)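 Female CD-1 mice, single dose of 10 mg/kg i.p. or 20 mg/kg p.o., in 20% DMSO/50% PEG-400/30% PBS. Blood was sampled at 0.5, 2, 4 and 7 h and plasma assayed by LC-MS/MS (ESI positive MRM). Parameters are noncompartmental, mean of N=3.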

[3] = Cmax in CD-1 mouse at 20 mg/kg, po upto 7 hrs by LC-MS/MS analysis; set-up: route oral, dose 20 mg/kg, time <=7; how it was run: as §1
[4] = Observed AUC (0-7 hrs) in CD-1 mouse at 20 mg/kg, po by LC-MS/MS analysis; set-up: time < 7 hr, route oral, dose 20 mg/kg

Row | SMILES | AUC [1] [µM·h] | Cmax [2] [µM] | Cmax [3] [µM] | AUC [4] [µM·h]
1 | CC(Sc1nc2nn(C3COC3)cc2c(=O)n1-c1ccccc1)c1ccccc1 (stereo not drawn) | 19.5 | 7.9 |  | 
2 | CC(Sc1nc2c(cnn2C)c(=O)n1-c1ccccc1)c1ccccc1 (stereo not drawn) | 4.9 | 2.3 | 0.8 | 3.9
3 | CC(Sc1nc2nn(C3COC3)cc2c(=O)n1-c1ccccc1)c1ccccn1 (stereo not drawn) |  | 3.3 | 3.9 | 
4 | CC(Sc1nc2nn(C3(C)COC3)cc2c(=O)n1-c1ccccc1)c1ccccc1 (stereo not drawn) | 23 | 7 | 7 | 23.3
5 | CC(Sc1nc2c(cnn2C)c(=O)n1-c1ccccc1)c1ccccn1 (stereo not drawn) | 7.9 | 3.9 | 7.3 | 17.4
6 | C[C@@H](Sc1nc2c(cnn2C)c(=O)n1-c1ccccc1)c1ccccc1 | 0.7 | 0.3 |  | 
